Laboratory results taken from ChEMBL document CHEMBL1127018, “Synthesis and biological activity of spirocyclic benzopyran imidazolone potassium channel openers” (1993).

Tests used:
A10 [1] = assay: Percent decrease in fluorescence in a membrane potential assay using the A10 cell line derived from embryonic rat aorta at 0.1 uM; assay type: functional
Method in brief: (§1)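 Postconfluent A10 cells (passage ≤20, grown in DMEM/15% FBS) equilibrated ≥15 min at 37 °C in 5 μM DiBAC₄(3) in EBSS with 20 mM HEPES, pH 7.3. Compound added from 1000X DMSO or water stocks. Fluorescence (ex 488, em 525 nm) imaged every 60 s at 37 °C from a field of about 50 cells and normalized between experiments.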

A10 [2] = assay: Percent decrease in fluorescence in a membrane potential assay using the A10 cell line derived from embryonic rat aorta at 1.0 uM; assay type: functional; method in brief: as §1
A10 [3] = assay: Percent decrease in fluorescence in a membrane potential assay using the A10 cell line derived from embryonic rat aorta at 0.001 uM; assay type: functional; method in brief: as §1
A10 [4] = assay: Percent decrease in fluorescence in a membrane potential assay using the A10 cell line derived from embryonic rat aorta at 0.01 uM; assay type: functional; method in brief: as §1
A10 [5] = assay: Percent decrease in fluorescence in a membrane potential assay using the A10 cell line derived from embryonic rat aorta at 10.0 uM; assay type: functional; method in brief: as §1
Rattus norvegicus [6] = assay: Change in heart rate in beats per minute in anesthetized female rats at a dose of 0.01 mg/kg and a cumulative dose of 0.01 mg/kg; assay type: functional
Method in brief: (§2)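 Fasted female Sprague-Dawley rats, 200–250 g, anesthetized iv with α-chloralose 40 mg/kg, urethane 20 mg/kg and pentobarbital 20 mg/kg. Femoral vein cannulated for dosing; heart rate taken by tachograph triggered from the arterial pulse. Rectal temperature kept at 36–38 °C. Drug given iv in 20% DMA/saline as four rising bolus steps 20 min apart. ΔHR from pretreatment is the mean of 4–5 rats.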

Rattus norvegicus [7] = assay: Change in heart rate in beats per minute in anesthetized female rats at a dose of 0.03 mg/kg and a cumulative dose of 0.04 mg/kg; assay type: functional; method in brief: as §2
Rattus norvegicus [8] = assay: Change in heart rate in beats per minute in anesthetized female rats at a dose of 0.10 mg/kg and a cumulative dose of 0.14 mg/kg; assay type: functional; method in brief: as §2
Rattus norvegicus [9] = assay: Change in mean arterial pressure in anesthetized female rats at a dose of 0.01 mg/kg and a cumulative dose of 0.01 mg/kg; assay type: functional, Artery
Method in brief: (§3)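 Fasted female Sprague-Dawley rats, 200–250 g, under iv α-chloralose/urethane/pentobarbital anesthesia. Mean arterial pressure recorded continuously through a femoral artery catheter, after 30 min postsurgical equilibration. Compound given iv in 20% DMA/saline as step doses (initial plus three higher) at 20-min intervals. ΔMAP from pretreatment averaged over 4–5 rats per group; vehicle controls pooled n = 6.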

Rattus norvegicus [10] = assay: Change in mean arterial pressure in anesthetized female rats at a dose of 0.03 mg/kg and a cumulative dose of 0.04 mg/kg; assay type: functional, Artery; method in brief: as §3
Rattus norvegicus [11] = assay: Change in mean arterial pressure in anesthetized female rats at a dose of 0.10 mg/kg and a cumulative dose of 0.14 mg/kg; assay type: functional, Artery; method in brief: as §3
Rattus norvegicus [12] = assay: Change in mean arterial pressure in anesthetized female rats at a dose of 0.30 mg/kg and a cumulative dose of 0.44 mg/kg; assay type: functional, Artery; method in brief: as §3
Rattus norvegicus [13] = assay: Change in heart rate in beats per minute in anesthetized female rats at a dose of 0.30 mg/kg and a cumulative dose of 0.44 mg/kg; assay type: functional; method in brief: as §2
Rattus norvegicus [14] = assay: Change in heart rate in beats per minute in anesthetized female rats at a dose of 0.003 mg/kg and a cumulative dose of 0.004 mg/kg; assay type: functional; method in brief: as §2
Rattus norvegicus [15] = assay: Change in heart rate in beats per minute in anesthetized female rats at a dose of 0.030 mg/kg and a cumulative dose of 0.044 mg/kg; assay type: functional; method in brief: as §2
Rattus norvegicus [16] = assay: Change in mean arterial pressure in anesthetized female rats at a dose of 0.001 mg/kg and a cumulative dose of 0.001 mg/kg; assay type: functional, Artery; method in brief: as §3
Rattus norvegicus [17] = assay: Change in mean arterial pressure in anesthetized female rats at a dose of 0.003 mg/kg and a cumulative dose of 0.004 mg/kg; assay type: functional, Artery; method in brief: as §3
Rattus norvegicus [18] = assay: Change in mean arterial pressure in anesthetized female rats at a dose of 0.010 mg/kg and a cumulative dose of 0.014 mg/kg; assay type: functional, Artery; method in brief: as §3
Rattus norvegicus [19] = assay: Change in mean arterial pressure in anesthetized female rats at a dose of 0.030 mg/kg and a cumulative dose of 0.044 mg/kg; assay type: functional, Artery; method in brief: as §3
Rattus norvegicus [20] = assay: Change in heart rate in beats per minute in anesthetized female rats at a dose of 0.001 mg/kg and a cumulative dose of 0.001 mg/kg; assay type: functional; method in brief: as §2
Rattus norvegicus [21] = assay: Change in heart rate in beats per minute in anesthetized female rats at a dose of 0.010 mg/kg and a cumulative dose of 0.014 mg/kg; assay type: functional; method in brief: as §2

CC(C)NC1=NC(=O)C2(CC(C)(C)Oc3ccc(Br)cc32)N1 (stereo unspecified)
Decrease (A10 [1]): 5%
Decrease (A10 [2]): 22%

CNC1=NC(=O)C2(CC(C)(C)Oc3ccc([N+](=O)[O-])cc32)N1 (stereo unspecified)
Decrease (A10 [3]): <5%
Decrease (A10 [4]): 15%
Decrease (A10 [1]): 38%

CC(C)(C)CNC1=NC(=O)C2(CC(C)(C)Oc3ccccc32)N1 (stereo unspecified)
Decrease (A10 [5]): 7%

CNC1=NC(=O)C2(CC(C)(C)Oc3ccc(F)cc32)N1 (stereo unspecified)
Decrease (A10 [2]): 11%
Decrease (A10 [5]): 14%

CCOC1=NC(=O)C2(CC(C)(C)Oc3ccc(Br)cc32)N1 (stereo unspecified)
Decrease (A10 [1]): 5%
Decrease (A10 [2]): 20%

CCNC1=NC(=O)C2(CC(C)(C)Oc3ccc([N+](=O)[O-])cc32)N1 (stereo unspecified)
Decrease (A10 [3]): 9%
Decrease (A10 [4]): 13%
Decrease (A10 [1]): 28%

CSC1=NC(=O)C2(CC(C)(C)Oc3ccc(F)cc32)N1 (stereo unspecified)
Decrease (A10 [2]): 9%
Decrease (A10 [5]): 27%

CCCSC1=NC(=O)C2(CC(C)(C)Oc3ccc(C#N)cc32)N1 (stereo unspecified)
Decrease (A10 [1]): <5%
Decrease (A10 [2]): 17%

CCNC1=NC(=O)C2(CC(C)(C)Oc3ccc(C#N)cc32)N1 (stereo unspecified)
Decrease (A10 [1]): 8%
Decrease (A10 [2]): 25%

CC(C)NC1=NC(=O)C2(CC(C)(C)Oc3ccc(C#N)cc32)N1 (stereo unspecified)
Decrease (A10 [1]): <5%
Decrease (A10 [2]): 10%

CCNC1=NC(=O)C2(CC(C)(C)Oc3ccc(F)cc32)N1 (stereo unspecified)
Decrease (A10 [1]): 19%
Decrease (A10 [2]): 24%
Delta HR (Rattus norvegicus [6]): -0.4 beats min-1
Delta HR (Rattus norvegicus [7]): 1.7 beats min-1
Delta HR (Rattus norvegicus [8]): 38 beats min-1
Delta MAP (Rattus norvegicus [9]): -7.1 mmHg
Delta MAP (Rattus norvegicus [10]): -10.7 mmHg
Delta MAP (Rattus norvegicus [11]): -28 mmHg
Delta MAP (Rattus norvegicus [12]): -44.6 mmHg
Delta HR (Rattus norvegicus [13]): 45.6 beats min-1

CCSC1=NC(=O)C2(CC(C)(C)Oc3ccc(Br)cc32)N1 (stereo unspecified)
Decrease (A10 [3]): 7%
Decrease (A10 [4]): 11%
Decrease (A10 [1]): 18%
Delta HR (Rattus norvegicus [6]): 15.5 beats min-1
Delta HR (Rattus norvegicus [7]): 29 beats min-1
Delta HR (Rattus norvegicus [8]): 16.5 beats min-1
Delta MAP (Rattus norvegicus [9]): -2.5 mmHg
Delta MAP (Rattus norvegicus [10]): -16.3 mmHg
Delta MAP (Rattus norvegicus [11]): -21.5 mmHg
Delta MAP (Rattus norvegicus [12]): -25 mmHg
Delta HR (Rattus norvegicus [13]): 17.5 beats min-1

CCOC1=NC(=O)C2(CC(C)(C)Oc3ccccc32)N1 (stereo unspecified)
Decrease (A10 [5]): <5%

CSC1=NC(=O)C2(CC(C)(C)Oc3ccc(C#N)cc32)N1 (stereo unspecified)
Decrease (A10 [2]): 5%
Decrease (A10 [5]): 25%

CSC1=NC(=O)C2(CC(C)(C)Oc3ccc([N+](=O)[O-])cc32)N1 (stereo unspecified)
Decrease (A10 [4]): 8%
Decrease (A10 [1]): 11%
Decrease (A10 [2]): 16%

CCNC1=NC(=O)C2(CC(C)(C)Oc3ccc(Br)cc32)N1 (stereo unspecified)
Decrease (A10 [1]): 26%
Decrease (A10 [2]): 19%

CNC1=NC(=O)C2(CC(C)(C)Oc3ccc(Br)cc32)N1 (stereo unspecified)
Decrease (A10 [1]): 22%
Decrease (A10 [2]): 17%

CCCNC1=NC(=O)C2(CC(C)(C)Oc3ccccc32)N1 (stereo unspecified)
Decrease (A10 [2]): 7%

CCCNC1=NC(=O)C2(CC(C)(C)Oc3ccc(C#N)cc32)N1 (stereo unspecified)
Decrease (A10 [4]): <5%
Decrease (A10 [1]): 21%
Decrease (A10 [2]): 27%
Delta HR (Rattus norvegicus [6]): 13.8 beats min-1
Delta HR (Rattus norvegicus [7]): 19.2 beats min-1
Delta HR (Rattus norvegicus [8]): 29.8 beats min-1
Delta MAP (Rattus norvegicus [9]): -23.6 mmHg
Delta MAP (Rattus norvegicus [10]): -50.8 mmHg
Delta MAP (Rattus norvegicus [11]): -66.2 mmHg
Delta MAP (Rattus norvegicus [12]): -70 mmHg
Delta HR (Rattus norvegicus [13]): 39.2 beats min-1

CCCNC1=NC(=O)C2(CC(C)(C)Oc3ccc(Br)cc32)N1 (stereo unspecified)
Decrease (A10 [4]): 12%
Decrease (A10 [1]): 28%
Delta HR (Rattus norvegicus [6]): 44.9 beats min-1
Delta HR (Rattus norvegicus [7]): 25.6 beats min-1
Delta HR (Rattus norvegicus [8]): 46.3 beats min-1
Delta MAP (Rattus norvegicus [9]): -25.6 mmHg
Delta MAP (Rattus norvegicus [10]): -56.7 mmHg
Delta MAP (Rattus norvegicus [11]): -70.1 mmHg
Delta MAP (Rattus norvegicus [12]): -70.6 mmHg
Delta HR (Rattus norvegicus [13]): 92.8 beats min-1

CSC1=NC(=O)C2(CC(C)(C)Oc3ccc(Br)cc32)N1 (stereo unspecified)
Decrease (A10 [1]): 6%
Decrease (A10 [2]): 27%

CCCNC1=NC(=O)C2(CC(C)(C)Oc3ccc([N+](=O)[O-])cc32)N1 (stereo unspecified)
Decrease (A10 [3]): 8%
Decrease (A10 [4]): 19%
Decrease (A10 [1]): 28%
Delta HR (Rattus norvegicus [14]): 3.3 beats min-1
Delta HR (Rattus norvegicus [15]): 31.8 beats min-1
Delta MAP (Rattus norvegicus [16]): -19.8 mmHg
Delta MAP (Rattus norvegicus [17]): -51.3 mmHg
Delta MAP (Rattus norvegicus [18]): -66 mmHg
Delta MAP (Rattus norvegicus [19]): -72 mmHg
Delta HR (Rattus norvegicus [20]): 6.8 beats min-1
Delta HR (Rattus norvegicus [21]): 3.8 beats min-1

CNC1=NC(=O)C2(CC(C)(C)Oc3ccc(C#N)cc32)N1 (stereo unspecified)
Decrease (A10 [1]): <5%
Decrease (A10 [2]): 19%

CCCNC1=NC(=O)C2(CC(C)(C)Oc3ccc(F)cc32)N1 (stereo unspecified)
Decrease (A10 [1]): 10%
Decrease (A10 [2]): 17%

CCCSC1=NC(=O)C2(CC(C)(C)Oc3ccc(Br)cc32)N1 (stereo unspecified)
Decrease (A10 [1]): 6%
Decrease (A10 [2]): 15%

CCOC1=NC(=O)C2(CC(C)(C)Oc3ccc(F)cc32)N1 (stereo unspecified)
Decrease (A10 [2]): <5%
Decrease (A10 [5]): 13%

CCSC1=NC(=O)C2(CC(C)(C)Oc3ccc(C#N)cc32)N1 (stereo unspecified)
Decrease (A10 [2]): 6%
Decrease (A10 [5]): 24%

CSC1=NC(=O)C2(CC(C)(C)Oc3ccccc32)N1 (stereo unspecified)
Decrease (A10 [5]): <5%

CC(C)NC1=NC(=O)C2(CC(C)(C)Oc3ccc(F)cc32)N1 (stereo unspecified)
Decrease (A10 [2]): 5%
Decrease (A10 [5]): 22%

CC(C)NC1=NC(=O)C2(CC(C)(C)Oc3ccccc32)N1 (stereo unspecified)
Decrease (A10 [5]): 13%

CC1(C)Oc2ccc(C#N)cc2C(N2CCCC2=O)C1O (stereo unspecified) [CROMAKALIM]
Decrease (A10 [1]): <5%
Decrease (A10 [2]): 22%
Delta HR (Rattus norvegicus [6]): 33.8 beats min-1
Delta HR (Rattus norvegicus [7]): 53.4 beats min-1
Delta HR (Rattus norvegicus [8]): 65.6 beats min-1
Delta MAP (Rattus norvegicus [9]): -14.7 mmHg
Delta MAP (Rattus norvegicus [10]): -22.6 mmHg
Delta MAP (Rattus norvegicus [11]): -36.1 mmHg
Delta MAP (Rattus norvegicus [12]): -52.7 mmHg
Delta HR (Rattus norvegicus [13]): 63 beats min-1
